The test system of assay [1] is 4T1 murine breast cancer lysates. The assay can be described thus: Cleavage of ACC peptide substrates in tumor lysate. Format: biochemical, mouse. The note with it: E64 10 μM preincubation, 4T1 lysate, acidic pH; Fig. 1D. In outline:
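ACC-reporter peptide substrates were added to 4T1 murine breast cancer lysate at acidic pH, with or without prior preincubation with the cysteine cathepsin inhibitor E64 (10 μM). Cleavage velocity was plotted as mean ± SD, n=3.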

Another assay concerns immortalized macrophages. The assay can be described thus: Probe activation in cells by flow cytometry. The format is cell-based. The note with it: E64d pretreatment; Fig. S4. On the technique in general: Flow cytometry measures light scatter and fluorescence of single cells or particles in a stream.

From PMC8163102 (Angewandte Chemie (International ed. in English), 2020) come the findings set out here.

In the case of `CC(C)C[C@H](NC(=O)[C@H]1O[C@@H]1C(=O)O)C(=O)NCCCCN=C(N)N` [E64], in assay [1], the “Effect of preincubation with the inhibitor on cleavage of ACC substrates 1-3” value is “fully abrogated cleavage”.

Consider `CCOC(=O)[C@H]1O[C@@H]1C(=O)N[C@@H](CC(C)C)C(=O)NCCC(C)C` [E64d], for which the “Effect of inhibitor pretreatment on labelling of cells by probe 5” value with immortalized macrophages is “strongly diminished labelling”.
